In ChEMBL document CHEMBL4270612, “Discovery of dual GyrB/ParE inhibitors active against Gram-negative bacteria” (Eur J Med Chem, 2018):
Converted amounts (≈) assume the structure as drawn.

Columns and labels:
Pseudomonas aeruginosa [1] = assay: Antibacterial activity against Pseudomonas aeruginosa PAO1 after 24 hrs by broth microdilution method; type: functional; conditions: PAO1, 24 h
Summary of the method: (§1)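 Broth microdilution per CLSI. Bacterial suspension adjusted to 1×10^6 CFU/mL in cation-adjusted Mueller–Hinton broth and mixed 1:1 with 2-fold serial compound dilutions. Final DMSO 2.5% v/v. Plates incubated at 35 °C with shaking at 140 rpm for 24 h.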

Pseudomonas aeruginosa [2] = assay: Antibacterial activity against Pseudomonas aeruginosa harboring MexABCDXY deletion mutant after 24 hrs by broth microdilution method; type: functional
Summary of the method: (§2)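 Broth microdilution per CLSI. Bacterial suspensions adjusted to 1×10^6 CFU/mL in cation-adjusted Mueller–Hinton broth, mixed 1:1 with 2-fold serial compound dilutions (final DMSO 2.5% v/v). Incubation 35 °C, 140 rpm, 24 h.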

[3] = target: DNA topoisomerase 4 subunit B (Escherichia coli K-12, UniProt P20083); assay: Inhibition of Escherichia coli ParE
Escherichia coli [4] = assay: Antibacterial activity against tolC deficient Escherichia coli after 24 hrs by broth microdilution method; type: functional
Summary of the method: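 Broth microdilution per CLSI guidelines. Inoculum adjusted to 1×10^6 CFU/mL in cation-adjusted Mueller–Hinton broth, added 1:1 to 2-fold serial compound dilutions; final DMSO 2.5% v/v. Plates incubated 35 °C, 140 rpm, 24 h.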

[5] = Dissociation constant, acidic pKa of compound by pH metric method; type: physicochemical
Summary of the method: (§3)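 Potentiometric (pH-metric) titration on an automated titrator, Gold Standard pH metric assay, run in triplicate.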

Escherichia coli [6] = assay: Antibacterial activity against Escherichia coli after 24 hrs by broth microdilution method; type: functional; summary of the method: as §1
[7] = Dissociation constant, basic pKa of compound by pH metric method; type: physicochemical; summary of the method: as §3
DNA gyrase subunit B = DNA gyrase subunit B (Escherichia coli, UniProt P0AES6); assay: Inhibition of Escherichia coli GyrB (1 to 220 residues) expressed in Escherichia coli BL21(DE3)
Enterococcus faecalis = assay: Antibacterial activity against Enterococcus faecalis ATCC 29212 after 24 hrs by broth microdilution method; type: functional; conditions: ATCC 29212, 24 h; summary of the method: as §1
Enterobacter cloacae = assay: Antibacterial activity against Enterobacter cloacae ARC3528 after 24 hrs by broth microdilution method; type: functional; conditions: ARC3528, 24 h; summary of the method: as §1
Acinetobacter baumannii = assay: Antibacterial activity against Acinetobacter baumannii ARC3495 after 24 hrs by broth microdilution method; type: functional; conditions: ARC3495, 24 h; summary of the method: as §1
Staphylococcus aureus [8] = assay: Antibacterial activity against methicillin-resistant Staphylococcus aureus USA100 after 24 hrs by broth microdilution method; type: functional; conditions: USA100, 24 h; summary of the method: as §2
Candida albicans = assay: Antifungal activity against Candida albicans ATCC 90028 after 24 hrs by broth microdilution method; type: functional; conditions: ATCC 90028, 24 h
Klebsiella pneumoniae = assay: Antibacterial activity against Klebsiella pneumoniae ARC1865 after 24 hrs by broth microdilution method; type: functional; conditions: ARC1865, 24 h; summary of the method: as §1
Staphylococcus aureus [9] = assay: Antibacterial activity against methicillin-resistant Staphylococcus aureus FQ-R after 24 hrs by broth microdilution method; type: functional; summary of the method: as §2
Staphylococcus aureus [10] = assay: Antibacterial activity against Staphylococcus aureus ATCC 29213 after 24 hrs in presence of 2% human albumin by broth microdilution method; type: functional; conditions: ATCC 29213, 24 h
Haemophilus influenzae = assay: Antibacterial activity against Haemophilus influenzae ATCC 49247 after 24 hrs by broth microdilution method; type: functional; conditions: ATCC 49247, 24 h; summary of the method: as §1
Streptococcus pneumoniae = assay: Antibacterial activity against Streptococcus pneumoniae ATCC 49619 after 24 hrs by broth microdilution method; type: functional; conditions: ATCC 49619, 24 h; summary of the method: as §1
Staphylococcus aureus [11] = assay: Antibacterial activity against Staphylococcus aureus ATCC 29213 after 24 hrs by broth microdilution method; type: functional; conditions: ATCC 29213, 24 h; summary of the method: as §1
[12] = Dissociation constant, pKa of compound by pH metric method; type: physicochemical; summary of the method: as §3
[13] = Growth inhibition of human A549 cells; type: cell-based
Escherichia coli [14] = assay: Selectivity ratio of IC50 for Escherichia coli ParE to IC50 for Escherichia coli GyrB (1 to 220 residues) expressed in Escherichia coli BL21(DE3)
Streptococcus pyogenes = assay: Antibacterial activity against Streptococcus pyogenes ARC838 after 24 hrs by broth microdilution method; type: functional; conditions: ARC838, 24 h
Summary of the method: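 Broth microdilution per CLSI. Bacterial suspension adjusted to 1×10^6 CFU/mL in cation-adjusted Mueller–Hinton broth and mixed 1:1 with 2-fold serial compound dilutions. Plates incubated at 35 °C with shaking at 140 rpm for 24 h.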

Chain of DNA topoisomerase 4 subunit B (P20083 whole entry): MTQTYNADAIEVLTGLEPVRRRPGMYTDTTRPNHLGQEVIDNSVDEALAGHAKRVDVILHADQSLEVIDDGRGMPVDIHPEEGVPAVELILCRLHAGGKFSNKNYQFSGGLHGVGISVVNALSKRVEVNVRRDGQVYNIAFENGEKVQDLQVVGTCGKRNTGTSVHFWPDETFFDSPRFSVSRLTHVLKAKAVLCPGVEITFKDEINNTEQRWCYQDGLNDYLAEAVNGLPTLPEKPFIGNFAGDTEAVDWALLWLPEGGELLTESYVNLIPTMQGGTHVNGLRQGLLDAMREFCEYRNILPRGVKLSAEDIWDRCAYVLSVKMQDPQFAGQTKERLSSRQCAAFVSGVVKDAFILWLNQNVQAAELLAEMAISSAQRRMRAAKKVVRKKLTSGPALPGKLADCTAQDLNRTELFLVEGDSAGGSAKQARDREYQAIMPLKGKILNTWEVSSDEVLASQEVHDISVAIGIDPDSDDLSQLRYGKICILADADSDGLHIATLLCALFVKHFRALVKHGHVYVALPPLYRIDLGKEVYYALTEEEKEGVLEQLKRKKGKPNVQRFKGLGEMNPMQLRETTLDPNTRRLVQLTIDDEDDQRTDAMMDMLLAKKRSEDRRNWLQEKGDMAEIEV

| SMILES | MIC (Pseudomonas aeruginosa [1]) | MIC (Pseudomonas aeruginosa [2]) | IC50 [3] | MIC (Escherichia coli [4]) | MIC (Escherichia coli [6]) | IC50 (DNA gyrase subunit B) | pKa [12] | GI50 [13] | other results |
| --- | --- | --- | --- | --- | --- | --- | --- | --- | --- |
| CCNC(=O)Nc1cc(-c2nc(C(F)(F)F)cs2)c(-c2cc(-c3n[nH]c(=O)o3)cnc2N2[C@@H]3CC[C@H]2C[C@@H](N)C3)cn1 | > 50 µg/mL | 0.6 µg/mL (≈ 0.997 µM) | 12 nM | 4.8 µg/mL (≈ 7.98 µM) | > 50 µg/mL | 4 nM | – | – | pKa [5]: 6.8; pKa [7]: 9.5 |
| CC(C)(O/N=C(\C(=O)N[C@@H]1C(=O)N2C(C(=O)[O-])=C(C[n+]3ccccc3)CS[C@H]12)c1csc(N)n1)C(=O)O [CEFTAZIDIME] | – | – | – | – | – | – | – | – | MIC (Enterococcus faecalis): > 32 µg/mL; MIC (Enterobacter cloacae): > 32 µg/mL; MIC (Acinetobacter baumannii): > 32 µg/mL; MIC (Staphylococcus aureus [8]): > 32 µg/mL; MIC (Candida albicans): > 32 µg/mL; MIC (Klebsiella pneumoniae): 0.25 µg/mL (≈ 0.457 µM); MIC (Staphylococcus aureus [9]): > 32 µg/mL; MIC (Staphylococcus aureus [10]): 16 µg/mL; MIC (Haemophilus influenzae): 0.25 µg/mL (≈ 0.457 µM); MIC (Streptococcus pneumoniae): 0.5 µg/mL (≈ 0.915 µM); MIC (Staphylococcus aureus [11]): 16 µg/mL (≈ 29.3 µM) |
| CCNC(=O)Nc1cc(-c2nc(C(F)(F)F)cs2)c(-c2cc3ncccc3nc2N2CC3CCC2CN3)cn1 (stereo not drawn) | > 60 µg/mL | 0.55 µg/mL (≈ 0.992 µM) | 21 nM | 1.1 µg/mL (≈ 1.98 µM) | 8.87 µg/mL (≈ 16 µM) | 8 nM | 9.2 | – | – |
| CCNC(=O)Nc1cc(-c2nc(C(F)(F)F)cs2)c(-c2cc(C(=O)O)ccc2N2C3CCC2CN(C)C3)cn1 | 9 µg/mL (≈ 16.1 µM) | 4.46 µg/mL (≈ 7.96 µM) | 10 nM | 1.12 µg/mL (≈ 2 µM) | 9 µg/mL (≈ 16.1 µM) | 9 nM | – | > 25000 nM | pKa [5]: 4.4; pKa [7]: 8.2 |
| CCNC(=O)Nc1cc(-c2nc(C(F)(F)F)cs2)c(-c2cncc(C(=O)O)c2)cn1 | > 100 µg/mL | > 100 µg/mL | 700 nM | > 100 µg/mL | > 100 µg/mL | 6 nM | 3.5 | – | Ratio IC50 (Escherichia coli [14]): 100 |
| CCNC(=O)Nc1cc(-c2nc(C(F)(F)F)cs2)c(-c2cc3ncccc3nc2N2C3CC2CN(C)C3)cn1 | > 60 µg/mL | 1.1 µg/mL (≈ 1.98 µM) | 200 nM | 2.21 µg/mL (≈ 3.98 µM) | 17.2 µg/mL (≈ 31 µM) | 5 nM | 7.6 | > 50000 nM | – |
| CC(=O)NC[C@H]1CN(c2ccc(N3CCOCC3)c(F)c2)C(=O)O1 [LINEZOLID] | – | – | – | – | – | – | – | – | MIC (Enterobacter cloacae): > 64 µg/mL; MIC (Acinetobacter baumannii): > 64 µg/mL; MIC (Staphylococcus aureus [8]): 1 µg/mL (≈ 2.96 µM); MIC (Candida albicans): > 64 µg/mL; MIC (Klebsiella pneumoniae): > 64 µg/mL; MIC (Staphylococcus aureus [9]): 0.5 µg/mL (≈ 1.48 µM); MIC (Streptococcus pyogenes): 0.5 µg/mL (≈ 1.48 µM); MIC (Haemophilus influenzae): 4 µg/mL (≈ 11.9 µM) |
| CCNC(=O)Nc1cc(-c2nc(C(F)(F)F)cs2)c(-c2cc3ncccc3nc2N2CC3CCCC(C2)N3)cn1 | > 60 µg/mL | 0.55 µg/mL (≈ 0.967 µM) | 25 nM | 0.28 µg/mL (≈ 0.492 µM) | 9.09 µg/mL (≈ 16 µM) | 14 nM | 9.2 | > 50000 nM | – |
| CCNC(=O)Nc1cc(-c2nc(C(F)(F)F)cs2)c(-c2cnc3cccnc3c2)cn1 | > 25 µg/mL | > 25 µg/mL | 2010 nM | 0.44 µg/mL (≈ 0.99 µM) | > 25 µg/mL | 4 nM | – | – | – |
